Assay [1] has as its target T1, Macrophage migration inhibitory factor (Homo sapiens) (UniProt P14174).
T1 sequence (whole entry): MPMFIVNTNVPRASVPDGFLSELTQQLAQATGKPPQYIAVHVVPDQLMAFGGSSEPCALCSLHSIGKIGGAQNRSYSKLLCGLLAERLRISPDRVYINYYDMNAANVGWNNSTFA
Put plainly: Inhibition of human recombinant MIF tautomerase at up to 0.1 uM.

Assay [2] has as its target T2, MIF/CD74 (Macrophage migration inhibitory factor and HLA-DR antigens-associated invariant chain) (Homo sapiens) (UniProt P14174+P04233). Put plainly: Inhibition of human recombinant biotinylated MIF/CD74 interaction at up to 10 uM after 30 mins. Type of assay: protein assay. The procedure, abridged: (§1)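 Bound MIF was detected with streptavidin-alkaline phosphatase and p-nitrophenylphosphate substrate. Compounds were tested over 500- to 5000-fold concentration ranges.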

The target in assay [3] is T3, Macrophage migration inhibitory factor (Homo sapiens, UniProt P14174).
T3 sequence (P14174 whole entry): T1 sequence (whole entry)
Put plainly: Inhibition of human recombinant MIF tautomerase.

Assay [4] concerns the target T4, MIF/CD74 (Macrophage migration inhibitory factor and HLA-DR antigens-associated invariant chain) (Homo sapiens, UniProt P04233+P14174).
T4 sequence (P14174 whole entry): T1 sequence (whole entry)
T4 sequence (P04233 whole entry): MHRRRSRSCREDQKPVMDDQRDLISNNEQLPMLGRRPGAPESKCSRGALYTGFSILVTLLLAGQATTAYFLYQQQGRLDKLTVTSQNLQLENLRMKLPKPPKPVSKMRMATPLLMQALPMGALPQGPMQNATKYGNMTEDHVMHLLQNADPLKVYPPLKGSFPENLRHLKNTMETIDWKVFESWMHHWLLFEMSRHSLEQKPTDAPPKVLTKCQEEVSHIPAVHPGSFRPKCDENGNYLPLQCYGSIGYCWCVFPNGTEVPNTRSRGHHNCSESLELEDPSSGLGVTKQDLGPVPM
In words: (§2) Inhibition of human recombinant biotinylated MIF/CD74 interaction after 30 mins. Type of assay: protein assay. The method, boiled down:
as §1

The target in assay [5] is T1, Macrophage migration inhibitory factor (Homo sapiens). In words: Inhibition of human recombinant MIF tautomerase at 30 uM by mass spectrometry analysis.
Assay [6] addresses T2, MIF/CD74 (Macrophage migration inhibitory factor and HLA-DR antigens-associated invariant chain) (Homo sapiens). In words: Inhibition of human recombinant biotinylated MIF/CD74 interaction at 30 uM by mass spectrometry analysis. Type of assay: protein assay.
For assay [7], the target named is T1, Macrophage migration inhibitory factor (Homo sapiens). In words: Inhibition of MIF-dependent ERK1/2 phosphorylation in rheumatoid arthritis patient synovial fibroblasts assessed as phosphorylated ERK1/2 level at 300 nM after 30 mins.
The target is the same in assay [8]. Put plainly: Inhibition of MIF-dependent ERK1/2 phosphorylation in rheumatoid arthritis patient synovial fibroblasts assessed as total ERK1/2 level at 300 nM after 30 mins.
Assay [9] addresses T5, MIF/CD74 (Macrophage migration inhibitory factor and HLA-DR antigens-associated invariant chain) (Homo sapiens, UniProt P14174+P04233).
T5 sequence (P14174 whole entry): T1 sequence (whole entry)
T5 sequence (P04233 whole entry): T4 sequence (P04233 whole entry)
Described as §2. The format is protein assay. The procedure, abridged:
as §1

Active and inactive are the calls of the source. The calls are words filed in the database; no cut-off is given here.

We go through 34 compounds from ChEMBL document CHEMBL1255523, “Optimization of N-benzyl-benzoxazol-2-ones as receptor antagonists of macrophage migration inhibitory factor (MIF)” (Bioorg Med Chem Lett, 2010).

The term inhibition denotes how much of the control response was suppressed. As to `Cc1cc2oc(=O)n(Cc3cccc(O)c3)c2cc1C`, the inhibition was 33% in assay [1] and 32% in assay [2].

What is called IC50 is the point on the concentration scale where inhibition reaches its midpoint. Consider `COc1cccc(Cn2c(=O)oc3ccc(O)cc32)c1OC`, for which the IC50 is 2.1 µM in assay [3] (read-out: IC50) and 300 µM in assay [4].

Regarding `Cc1ccc2oc(=O)n(Cc3cccc(F)c3)c2c1`, the IC50 result in assay [3] is “Not Active”.

For the compound `O=c1oc2ccccc2n1Cc1ccccc1`, the IC50 in assay [3] (read-out: IC50) came to 21 µM. For the same compound, the inhibition in assay [2] came out at 18%.

On to `COc1cccc(Cn2c(=O)oc3ccc(OC)cc32)c1`, for which, in [4], the IC50 came to 200 µM. In [1], the inhibition was 41%.

On to `Cc1ccc2oc(=O)n(Cc3cccc(O)c3)c2c1`, for which the inhibition in assay [2] was 40%; in [5], 50%; in assay [6], 50%. The inhibition entry in assay [7] and in assay [8] was “Active” in each case.

As to `CCOc1ccccc1Cn1c(=O)oc2ccc(C)cc21`, the results for the inhibition in [1] and in assay [2] were 21% and 45%, respectively.

Turning to `COc1cccc(Cn2c(=O)oc3ccc(F)cc32)c1`, in assay [3], the IC50 result was “Not Active”.

Take `COc1cccc(Cn2c(=O)oc3cc(C)c(C)cc32)c1`: in assay [4], the IC50 is 0.115 µM. Also, the inhibition in [1] was 25%.

Turning to `COc1cc(O)cc(Cn2c(=O)oc3ccc(C)cc32)c1`, the values for the inhibition in [1] and in assay [2] were 12% and 22%, respectively.

For the compound `O=c1oc2ccc(CO)cc2n1Cc1cccc(O)c1`, the values for the IC50 result in [3] and in assay [4] were “Not Active” and 30 µM, respectively.

Take `O=c1oc2ccc(F)cc2n1Cc1cccc(O)c1`: the inhibition in assay [1] is 32%; in assay [2], 18%.

In the case of `Cc1ccc2oc(=O)n(Cc3cccc(N)c3)c2c1`, the inhibition was determined as 31% in [1] and 27% in assay [2].

In the case of `Cc1ccc2c(c1)oc(=O)n2Cc1cccc(O)c1`, the IC50 in assay [3] (read-out: IC50) was 0.0075 µM. In addition, the inhibition in assay [2] is 10%.

In the case of `CCOc1cccc(Cn2c(=O)oc3ccc(C)cc32)c1`, the values for the inhibition in assay [1] and in assay [2] were 20% and 30%, respectively.

For the compound `COc1ccc(Cn2c(=O)oc3ccc(C)cc32)cc1`, the IC50 entry in assay [3] is recorded as “Not Active”.

As for `COc1ccccc1Cn1c(=O)oc2ccc(O)cc21`, in assay [3] (read-out: IC50), the IC50 stood at 30 µM. Also, the inhibition in [2] is 27%.

On to `O=c1oc2cc(O)ccc2n1Cc1ccccc1`, for which the inhibition was 28% in [1] and 22% in assay [2].

Regarding `O=c1oc2ccc(O)cc2n1Cc1ccccc1`, the IC50 entry in [3] was “Not Active”.

Consider `COc1cccc(Cn2c(=O)oc3ccc(CO)cc32)c1`, for which the figures for the inhibition in assay [1] and in assay [2] were 44% and 27%, respectively.

As to `COc1ccc2oc(=O)n(Cc3cccc(O)c3)c2c1`, the IC50 in assay [4] is 0.08 µM. For the same compound, the inhibition in assay [1] was determined as 10%.

On to `COc1cc(Cn2c(=O)oc3ccc(C)cc32)cc(OC)c1`, for which the values for the inhibition in assay [1] and in assay [2] were 17% and 11%, respectively.

As to `O=c1oc2cc(F)ccc2n1Cc1cccc(O)c1`, the IC50 result in [3] and in assay [9] was “Not Active” throughout.

Consider `COc1cccc(Cn2c(=O)oc3ccc(C)cc32)c1OC`, for which the IC50 in assay [4] came to 7 µM. Further, the inhibition in assay [1] was found to be 32%.

On to `COc1cccc(Cn2c(=O)oc3cc(F)ccc32)c1`, for which the inhibition was found to be 35% in assay [1] and 15% in [2].

For `CCc1ccc2oc(=O)n(Cc3cccc(O)c3)c2c1`, the IC50 in assay [3] (read-out: IC50) is 2.5 µM. The inhibition in [2] is 19%.

Consider `CCc1ccc2oc(=O)n(Cc3cccc(OC)c3)c2c1`, for which the inhibition in assay [1] stood at 13%; in [2] it was 15%.

As for `CCOc1cc(O)cc(Cn2c(=O)oc3ccc(C)cc32)c1`, the inhibition in assay [1] was determined as 30%; in assay [2], 35%.

Turning to `COc1cccc(Cn2c(=O)oc3cc(C)ccc32)c1`, the inhibition in assay [1] was determined as 16%; in assay [2] it was 24%.

As to `O=c1oc2ccc(O)cc2n1Cc1cccc(O)c1`, the inhibition stood at 25% in [1] and 36% in [2].

With `Cc1ccc2c(c1)oc(=O)n2Cc1ccccc1`, in [2], the inhibition was determined as 25%.

For `COc1cccc(Cn2c(=O)oc3ccc(C)cc32)c1`, the inhibition in [2] was found to be 42%.

Take `Cc1ccc2oc(=O)n(Cc3ccc(O)cc3)c2c1`: the IC50 entry in assay [3] was “Not Active”.

`Ic1cc(-c2ccccc2)ncn1`: the figures for the inhibition in assay [5] and in [6] were 90% and 50%, respectively.
